Active and inactive are the calls of the source. The rule behind the calls is not given here.
How the values were obtained:
4T1 (Mus musculus) = experiment: Antiproliferative activity against mouse 4T1 cells at 10 uM after 48 hrs by MTT assay
HeLa = experiment: Antiproliferative activity against human HeLa cells at 10 uM after 48 hrs by MTT assay; assay type: functional, cell-based
In short: (§1)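 Cells seeded and allowed to adhere overnight, then given compound from 10 mM DMSO stock; DMSO alone as vehicle control. Grown 48 h, MTT (5 mg/ml) added for 3 h, formazan dissolved in DMSO, absorbance read at 590 nm. % inhibition = (A control − A treated)/A control × 100; three independent biological replicates. Single-point screen at 10 μM; IC50 from three independent experiments.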

DLD-1 = experiment: Antiproliferative activity against human DLD1 cells at 10 uM after 48 hrs by MTT assay; assay type: functional, cell-based
In short: as §1

[1] = biological target: DNA ligase 1 (Homo sapiens) (UniProt P18858); experiment: Inhibition of human Lig1 at 10 uM using double strand nicked DNA as substrate after 30 mins in presence of ATP by acrylamide-based fluorescence-assay
In short: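 Cy3-labelled nicked duplex (52-mer annealed to 25- and 27-mers; 1 pmol) with purified hLigI (0.2 pmol) in 50 mM Tris-Cl pH 7.5, 10 mM MgCl2, 0.25 mg/mL BSA, 100 mM NaCl, 500 µM ATP. Compound at 10 μM; 30 min at 37 °C. Stopped with formamide/EDTA; ligated and unligated strands separated on 7 M urea/12% denaturing gel. Triplicate.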

HepG2 = experiment: Antiproliferative activity against human HepG2 cells at 10 uM after 48 hrs by MTT assay; assay type: functional, cell-based
In short: as §1

MDA-MB-231 = experiment: Antiproliferative activity against human MDA-MB-231 cells at 10 uM after 48 hrs by MTT assay; assay type: functional, cell-based
In short: as §1

Sequence of DNA ligase 1 (Homo sapiens) (P18858 whole entry): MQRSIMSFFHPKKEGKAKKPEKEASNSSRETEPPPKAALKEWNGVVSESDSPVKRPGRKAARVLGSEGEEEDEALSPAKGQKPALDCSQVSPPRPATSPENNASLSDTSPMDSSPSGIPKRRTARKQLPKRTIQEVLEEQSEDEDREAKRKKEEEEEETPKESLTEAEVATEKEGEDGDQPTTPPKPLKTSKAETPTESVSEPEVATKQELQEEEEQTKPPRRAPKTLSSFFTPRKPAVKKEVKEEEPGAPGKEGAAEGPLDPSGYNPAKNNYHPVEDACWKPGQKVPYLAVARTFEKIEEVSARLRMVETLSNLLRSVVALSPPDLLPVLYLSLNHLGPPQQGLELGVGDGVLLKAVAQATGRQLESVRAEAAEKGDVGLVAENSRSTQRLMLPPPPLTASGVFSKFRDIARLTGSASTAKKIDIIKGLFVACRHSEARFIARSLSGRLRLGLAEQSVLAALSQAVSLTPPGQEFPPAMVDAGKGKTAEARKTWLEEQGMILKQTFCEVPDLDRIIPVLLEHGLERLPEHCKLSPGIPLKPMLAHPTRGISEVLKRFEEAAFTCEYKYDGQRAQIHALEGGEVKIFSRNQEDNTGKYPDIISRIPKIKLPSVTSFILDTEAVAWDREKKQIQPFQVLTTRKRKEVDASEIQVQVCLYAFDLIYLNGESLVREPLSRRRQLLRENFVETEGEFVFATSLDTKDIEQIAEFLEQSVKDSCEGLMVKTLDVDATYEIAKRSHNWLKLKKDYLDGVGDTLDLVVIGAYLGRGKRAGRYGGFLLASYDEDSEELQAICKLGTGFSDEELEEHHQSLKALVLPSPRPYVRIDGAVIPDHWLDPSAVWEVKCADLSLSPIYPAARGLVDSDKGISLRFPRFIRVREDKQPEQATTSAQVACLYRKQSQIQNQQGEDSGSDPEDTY

inhibition [1] [%]	SMILES	Activity (4T1 (Mus musculus))	Activity (HeLa)	Activity (DLD-1)	Activity (HepG2)	Activity (MDA-MB-231)
> 45	Cc1cc(/C=C/C(=O)c2cccs2)cc2c1OC(N)=C(C#N)C2c1c(C)[nH]c2ccccc12 (configuration not stated)	Active	Active	Active	Active	Active
< 20	COc1cc(C(=O)/C=C/c2cc3c(c(C(C)(C)C)c2)OC(N)=C(C#N)C3c2c(C)[nH]c3ccccc23)cc(OC)c1OC (configuration not stated)	–	–	–	–	–
> 50	Cc1[nH]c2ccccc2c1C1C(C#N)=C(N)Oc2c1cc(/C=C/C(=O)c1ccc(Cl)cc1)cc2C(C)(C)C (configuration not stated)	–	–	–	–	–
< 20	CCC(C)c1cc(/C=C/C(=O)c2cc(OC)c(OC)c(OC)c2)cc2c1OC(N)=C(C#N)C2c1c(C)[nH]c2ccccc12 (configuration not stated)	–	–	–	–	–
< 20	COc1ccc2[nH]c(C)c(C3C(C#N)=C(N)Oc4c(C(C)C)cc(/C=C/C(=O)c5cccs5)cc43)c2c1 (configuration not stated)	Active	Active	Active	Active	Active
< 20	COc1ccc2[nH]c(C)c(C3C(C#N)=C(N)Oc4c3cc(/C=C/C(=O)c3cccs3)cc4C(C)(C)C)c2c1 (configuration not stated)	Active	Active	Active	Active	Active
> 45	COc1ccc2[nH]c(C)c(C3C(C#N)=C(N)Oc4c3cc(/C=C/C(=O)c3ccc(C)cc3)cc4C(C)(C)C)c2c1 (configuration not stated)	–	–	–	–	–

Reference: ChEMBL document CHEMBL4138186, “Synthesis and bio-evaluation of indole-chalcone based benzopyrans as promising antiligase and antiproliferative agents” (Eur J Med Chem, 2018)
